Reference: ChEMBL document CHEMBL4017520, “Discovery, Structure-Activity Relationship, and Antiparkinsonian Effect of a Potent and Brain-Penetrant Chemical Series of Positive Allosteric Modulators of Metabotropic Glutamate Receptor 4” (J Med Chem, 2017)
pEC50: −log10 of the molar value. The source made the active and inactive calls. The rule behind the calls is not given here.

How the values were obtained:
[1] = target: Metabotropic glutamate receptor 5 (Homo sapiens) (UniProt P41594); assay: Activity at human mGlu5 receptor expressed in HEK293 cells co-expressing Gi/Gq assessed as effect on EC20/EC80 glutamate-induced intracellular calcium level up to 10 uM preincubated for 10 mins followed by glutamate addition measured for 3 mins by Fluo4-AM dye based fluorescence assay; format: functional, cell-based
Chain of Metabotropic glutamate receptor 5 (Homo sapiens) (P41594 21-1212 limits assumed): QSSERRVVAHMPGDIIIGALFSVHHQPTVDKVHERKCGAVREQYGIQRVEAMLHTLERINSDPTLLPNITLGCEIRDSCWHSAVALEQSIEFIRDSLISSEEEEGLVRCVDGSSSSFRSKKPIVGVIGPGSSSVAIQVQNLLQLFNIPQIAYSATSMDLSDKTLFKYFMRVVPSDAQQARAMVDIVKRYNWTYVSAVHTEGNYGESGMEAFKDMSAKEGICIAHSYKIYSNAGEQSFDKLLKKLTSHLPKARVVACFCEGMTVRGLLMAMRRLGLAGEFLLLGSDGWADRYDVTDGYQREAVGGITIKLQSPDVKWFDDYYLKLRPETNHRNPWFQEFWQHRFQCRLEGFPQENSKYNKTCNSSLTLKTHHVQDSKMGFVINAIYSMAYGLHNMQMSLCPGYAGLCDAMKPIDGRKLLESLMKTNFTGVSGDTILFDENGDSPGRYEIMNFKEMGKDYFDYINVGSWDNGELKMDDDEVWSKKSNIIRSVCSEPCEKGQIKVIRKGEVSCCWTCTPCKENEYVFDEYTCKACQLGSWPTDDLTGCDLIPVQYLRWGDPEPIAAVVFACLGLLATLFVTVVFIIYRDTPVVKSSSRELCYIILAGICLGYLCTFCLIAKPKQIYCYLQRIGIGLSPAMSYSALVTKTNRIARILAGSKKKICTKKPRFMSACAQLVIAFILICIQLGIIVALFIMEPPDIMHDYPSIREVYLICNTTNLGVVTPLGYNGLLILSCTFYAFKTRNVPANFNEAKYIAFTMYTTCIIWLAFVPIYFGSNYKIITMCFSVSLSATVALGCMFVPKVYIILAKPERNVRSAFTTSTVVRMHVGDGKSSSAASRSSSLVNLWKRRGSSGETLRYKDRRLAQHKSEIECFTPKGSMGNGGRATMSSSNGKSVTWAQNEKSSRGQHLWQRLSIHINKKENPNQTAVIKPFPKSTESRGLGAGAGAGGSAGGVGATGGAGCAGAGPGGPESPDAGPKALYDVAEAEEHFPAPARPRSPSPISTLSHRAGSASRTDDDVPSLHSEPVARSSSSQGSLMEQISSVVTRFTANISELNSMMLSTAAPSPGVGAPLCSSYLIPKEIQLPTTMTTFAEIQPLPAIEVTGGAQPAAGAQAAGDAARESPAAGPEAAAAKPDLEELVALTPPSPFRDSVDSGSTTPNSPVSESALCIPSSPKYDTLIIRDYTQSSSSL
How it was run: (§1)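 HEK-293 cells were electroporated with the human mGluR plus a promiscuous or chimeric G protein and cultured 24 h, then serum-starved 3 h. Cells were loaded 1.5 h with 1 μM Fluo4-AM in HBSS/HEPES buffer with probenecid and 0.1% BSA. Compound was added for 10 min, then glutamate at EC20 (PAM) or EC80 (NAM), and fluorescence (ex 485/em 525) was read for 3 min.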

[2] = system: Rattus norvegicus; assay: Protection against 6-OHDA induced parkinsonian motor deficit in Sprague-Dawley rat assessed as increase in active time at 30 mg/kg, ip after 28 days post surgery; format: functional, organism-based
How it was run: (§2)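 Adult male Sprague−Dawley rats with bilateral 6-OHDA striatal lesions given compound 30 mg/kg ip or vehicle at T0; spontaneous locomotor activity (active time, slow activity, rearing) counted in 5-min bins versus pre-surgery vehicle; n = 10.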

[3] = target: Metabotropic glutamate receptor 2 (Homo sapiens) (UniProt Q14416); assay: Activity at human mGlu2 receptor expressed in HEK293 cells co-expressing Gi/Gq assessed as effect on EC20/EC80 glutamate-induced intracellular calcium level up to 10 uM preincubated for 10 mins followed by glutamate addition measured for 3 mins by Fluo4-AM dye based fluorescence assay; format: functional, cell-based; how it was run: as §1
Chain of Metabotropic glutamate receptor 2 (Homo sapiens) (Q14416 19-872 limits assumed): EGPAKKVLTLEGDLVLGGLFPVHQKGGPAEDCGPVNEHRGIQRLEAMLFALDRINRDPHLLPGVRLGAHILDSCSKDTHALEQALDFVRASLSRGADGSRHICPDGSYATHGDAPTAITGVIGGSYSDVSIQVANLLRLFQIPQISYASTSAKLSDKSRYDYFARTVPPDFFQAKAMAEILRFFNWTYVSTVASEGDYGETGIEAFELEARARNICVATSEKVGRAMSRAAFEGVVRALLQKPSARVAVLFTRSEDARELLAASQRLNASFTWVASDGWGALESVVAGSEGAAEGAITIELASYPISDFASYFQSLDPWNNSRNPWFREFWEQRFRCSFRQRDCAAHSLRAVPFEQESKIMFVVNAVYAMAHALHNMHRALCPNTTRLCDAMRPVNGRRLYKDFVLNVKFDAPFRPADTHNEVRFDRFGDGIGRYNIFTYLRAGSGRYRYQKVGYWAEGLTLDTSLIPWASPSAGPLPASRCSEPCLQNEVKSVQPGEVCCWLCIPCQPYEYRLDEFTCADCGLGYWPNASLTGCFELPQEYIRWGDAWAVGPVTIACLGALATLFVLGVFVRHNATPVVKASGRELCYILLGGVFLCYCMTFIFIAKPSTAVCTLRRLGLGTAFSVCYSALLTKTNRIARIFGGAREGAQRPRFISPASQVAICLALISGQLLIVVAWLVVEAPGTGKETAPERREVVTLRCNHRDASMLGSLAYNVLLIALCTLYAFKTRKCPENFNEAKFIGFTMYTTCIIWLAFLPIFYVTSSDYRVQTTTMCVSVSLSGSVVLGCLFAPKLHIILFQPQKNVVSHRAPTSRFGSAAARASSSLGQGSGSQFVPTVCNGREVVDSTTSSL

[4] = target: T1, Metabotropic glutamate receptor 4 (Homo sapiens, UniProt Q14833); assay: Positive allosteric modulation of recombinant human mGlu4 receptor expressed in HEK293 cells co-expressing chimeric Gi/Gq protein assessed as fold shift in glutamate-induced calcium flux at 3 uM preincubated for 10 mins followed by glutamate addition measured for 3 mins by Fluo4-AM dye based fluorescence assay; format: functional, cell-based
T1 sequence (Q14833 whole entry): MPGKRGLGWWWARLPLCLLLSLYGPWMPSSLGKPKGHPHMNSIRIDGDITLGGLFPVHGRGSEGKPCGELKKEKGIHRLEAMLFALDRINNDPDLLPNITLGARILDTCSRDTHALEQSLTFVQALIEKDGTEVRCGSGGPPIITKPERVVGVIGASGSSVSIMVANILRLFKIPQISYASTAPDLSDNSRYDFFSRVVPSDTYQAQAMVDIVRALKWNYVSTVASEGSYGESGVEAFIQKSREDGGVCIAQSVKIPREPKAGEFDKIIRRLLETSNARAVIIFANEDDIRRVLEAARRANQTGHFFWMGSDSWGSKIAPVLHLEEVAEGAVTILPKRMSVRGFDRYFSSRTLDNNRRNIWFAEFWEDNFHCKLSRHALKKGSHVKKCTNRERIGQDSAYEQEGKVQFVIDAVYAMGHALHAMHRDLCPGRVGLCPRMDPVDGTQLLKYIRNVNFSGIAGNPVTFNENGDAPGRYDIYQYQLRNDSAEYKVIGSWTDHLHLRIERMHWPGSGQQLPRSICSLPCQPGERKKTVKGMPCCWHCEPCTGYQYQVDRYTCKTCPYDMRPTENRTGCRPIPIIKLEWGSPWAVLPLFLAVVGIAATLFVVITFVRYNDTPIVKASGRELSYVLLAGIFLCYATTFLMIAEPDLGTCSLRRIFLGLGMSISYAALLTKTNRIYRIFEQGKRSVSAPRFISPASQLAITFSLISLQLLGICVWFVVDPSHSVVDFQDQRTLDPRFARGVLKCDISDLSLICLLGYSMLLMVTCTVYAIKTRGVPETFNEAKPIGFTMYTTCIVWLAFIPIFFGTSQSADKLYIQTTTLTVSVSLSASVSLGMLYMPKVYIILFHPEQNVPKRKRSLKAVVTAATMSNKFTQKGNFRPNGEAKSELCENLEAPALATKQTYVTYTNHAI
How it was run: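 HEK-293 cells transiently co-transfected by electroporation with human mGluR4 and chimeric Gi/Gq (GqTOP) were cultured 24 h, FCS-starved 3 h, then loaded 1 h 30 min with 1 μM Fluo4-AM in HBSS/20 mM HEPES buffer containing probenecid and 0.1% BSA. Compound was added for 10 min, then glutamate (10 or 20 concentrations over 4.5 logs), read 3 min (ex 485/em 525 nm). The fold change in glutamate potency with vs without compound gives the shift.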

[5] = system: Rattus norvegicus; assay: Protection against 6-OHDA induced parkinsonian motor deficit in Sprague-Dawley rat assessed as increase in slow activity at 30 mg/kg, ip after 30 to 120 mins post administration; format: functional, organism-based; how it was run: as §2
[6] = target: Metabotropic glutamate receptor 7 (Homo sapiens) (UniProt Q14831); assay: Activity at human mGlu7 receptor expressed in HEK293 cells co-expressing Gi/Gq assessed as effect on LAP4-induced intracellular calcium level up to 10 uM after 10 mins by Fluo4-AM dye based fluorescence assay; format: functional, cell-based
Chain of Metabotropic glutamate receptor 7 (Homo sapiens) (Q14831 whole entry): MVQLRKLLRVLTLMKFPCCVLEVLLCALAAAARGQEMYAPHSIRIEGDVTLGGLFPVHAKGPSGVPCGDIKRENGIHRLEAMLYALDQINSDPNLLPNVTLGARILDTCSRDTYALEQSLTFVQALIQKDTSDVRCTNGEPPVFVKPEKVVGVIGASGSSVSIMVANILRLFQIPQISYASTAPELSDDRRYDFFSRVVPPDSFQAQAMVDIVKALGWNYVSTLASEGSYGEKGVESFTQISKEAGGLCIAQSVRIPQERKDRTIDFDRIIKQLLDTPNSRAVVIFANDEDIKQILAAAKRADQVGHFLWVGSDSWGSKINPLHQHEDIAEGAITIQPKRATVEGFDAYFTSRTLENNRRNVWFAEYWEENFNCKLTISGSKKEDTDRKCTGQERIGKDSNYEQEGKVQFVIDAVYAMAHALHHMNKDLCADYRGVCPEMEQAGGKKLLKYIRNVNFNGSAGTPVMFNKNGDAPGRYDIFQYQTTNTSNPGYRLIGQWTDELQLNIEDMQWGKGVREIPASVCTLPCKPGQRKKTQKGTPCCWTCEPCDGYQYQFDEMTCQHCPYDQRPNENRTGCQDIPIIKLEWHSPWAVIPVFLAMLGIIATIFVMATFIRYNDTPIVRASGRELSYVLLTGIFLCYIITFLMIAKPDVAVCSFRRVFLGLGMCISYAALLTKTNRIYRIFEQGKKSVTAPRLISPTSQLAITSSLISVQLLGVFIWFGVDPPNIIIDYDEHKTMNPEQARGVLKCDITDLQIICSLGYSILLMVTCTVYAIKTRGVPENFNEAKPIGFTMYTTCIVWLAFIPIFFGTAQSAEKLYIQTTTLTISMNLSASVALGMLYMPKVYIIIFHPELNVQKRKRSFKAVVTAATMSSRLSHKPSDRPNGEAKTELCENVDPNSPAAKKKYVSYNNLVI
How it was run: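 Human mGluR7 in transfected HEK293 cells loaded with Fluo4-AM. Compound was added for 10 min, followed by L-AP4 at EC20 or EC80 in place of glutamate, and calcium fluorescence was recorded for 3 min. Results are from at least two or three independent experiments.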

[7] = system: Mus musculus; assay: Anti-parkinson's activity in ip dosed C57BL/6 mouse assessed as reversal of haloperidol-induced catalepsy after 40 mins; format: functional, organism-based
[8] = target: Mitogen-activated protein kinase kinase kinase 7 (Homo sapiens) (UniProt O43318); assay: Inhibition of TAK1 (unknown origin) at 10 uM
Chain of Mitogen-activated protein kinase kinase kinase 7 (Homo sapiens) (O43318 whole entry): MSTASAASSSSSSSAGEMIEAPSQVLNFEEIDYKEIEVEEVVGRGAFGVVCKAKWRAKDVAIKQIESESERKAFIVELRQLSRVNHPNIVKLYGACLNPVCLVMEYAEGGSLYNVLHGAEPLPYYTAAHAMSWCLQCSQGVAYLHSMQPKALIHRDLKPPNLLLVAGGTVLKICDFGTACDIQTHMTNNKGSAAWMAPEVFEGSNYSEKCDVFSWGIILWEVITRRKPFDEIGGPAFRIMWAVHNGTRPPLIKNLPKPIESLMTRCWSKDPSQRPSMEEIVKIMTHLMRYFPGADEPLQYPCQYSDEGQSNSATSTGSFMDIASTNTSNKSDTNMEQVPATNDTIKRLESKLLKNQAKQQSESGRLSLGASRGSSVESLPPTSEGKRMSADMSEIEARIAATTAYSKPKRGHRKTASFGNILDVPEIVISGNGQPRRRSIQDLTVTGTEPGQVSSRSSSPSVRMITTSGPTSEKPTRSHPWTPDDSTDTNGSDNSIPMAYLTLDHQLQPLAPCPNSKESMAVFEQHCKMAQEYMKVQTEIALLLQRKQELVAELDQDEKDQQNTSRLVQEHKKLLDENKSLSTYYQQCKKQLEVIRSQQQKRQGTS

[9] = system: Brain; assay: Fraction unbound in Sprague-Dawley rat brain at 30 mg/kg, ip after 240 mins; format: ADME, organism-based; conditions: in vivo, 4 h
[10] = Plasma clearance in Sprague-Dawley rat at 1 mg/kg, iv administered as single dose by LC-MS/MS analysis; format: ADME, organism-based
How it was run: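 Single iv dose, 1 mg/kg in rat or 2 mg/kg in mouse; plasma PK parameters derived; brain/plasma ratio taken at 1 h postdose (rat) or 30 min postdose (mouse). Mean of 3 rats; 2 mice for mouse Cmax and brain/plasma.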

[11] = system: Mus musculus; assay: Volume of distribution in C57BL/6 mouse at 2 mg/kg, iv administered as single dose by LC-MS/MS analysis; format: ADME, organism-based; conditions: in vivo
How it was run: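 Single intravenous dose: rats 1 mg/kg, mice 2 mg/kg. Plasma concentration–time data yielded Cmax, t1/2, AUC0−∞, plasma clearance and volume of distribution. Values are mean ±SEM of 3 animals.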

[12] = Plasma concentration in Sprague-Dawley rat at 30 mg/kg, ip after 60 mins; format: ADME, organism-based
How it was run: (§3)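 Rats dosed 30 mg/kg ip; plasma sampled over time, brain measured at 30 and 60 min; brain/plasma ratio averaged over 30 and 60 min.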

[13] = target: Amine oxidase [flavin-containing] A (Homo sapiens, UniProt P21397); assay: Activity at MAO-A (unknown origin) up to 10 uM; format: ADME
Chain of Amine oxidase [flavin-containing] A (P21397 whole entry): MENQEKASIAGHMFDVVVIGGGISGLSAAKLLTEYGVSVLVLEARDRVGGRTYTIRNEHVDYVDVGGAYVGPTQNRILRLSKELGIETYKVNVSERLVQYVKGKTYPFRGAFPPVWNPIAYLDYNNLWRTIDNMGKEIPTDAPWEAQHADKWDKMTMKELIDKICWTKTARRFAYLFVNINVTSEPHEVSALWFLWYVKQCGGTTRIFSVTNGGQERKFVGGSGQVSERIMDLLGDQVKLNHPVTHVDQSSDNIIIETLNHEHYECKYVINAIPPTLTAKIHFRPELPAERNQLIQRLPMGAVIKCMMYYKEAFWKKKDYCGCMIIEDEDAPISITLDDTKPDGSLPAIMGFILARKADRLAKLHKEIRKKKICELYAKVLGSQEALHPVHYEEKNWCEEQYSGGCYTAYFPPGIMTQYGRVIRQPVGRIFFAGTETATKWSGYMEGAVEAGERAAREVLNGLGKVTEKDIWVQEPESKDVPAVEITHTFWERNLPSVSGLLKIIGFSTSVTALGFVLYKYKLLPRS

[14] = Half life in Sprague-Dawley rat plasma at 30 mg/kg, ip administered as single dose by LC-MS/MS analysis; format: ADME, organism-based
How it was run: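 Single dose ip (10 or 30 mg/kg, rat) or oral (10 mg/kg, rat or mouse); plasma Cmax, Tmax, half-life, AUC0−inf derived; brain concentration and brain/plasma ratio at 30 min postdose. Mean of 3 rats or 2 mice.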

[15] = system: Mus musculus; assay: Anti-parkinson's activity in C57BL/6 mouse assessed as brain concentration required for reversal of haloperidol-induced catalepsy at 30 mg/kg, ip after 40 mins; format: functional
[16] = Drug uptake in C57BL/6 mouse brain at 10 mg/kg, po after 30 mins post dose administered as single dose by LC-MS/MS analysis; format: ADME, organism-based; conditions: read-out: Drug uptake
How it was run: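 Mice given 10 mg/kg orally. Plasma Cmax was determined and brain concentration measured at 30 min postdose. Values are the mean (±SEM) of 2 mice.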

[17] = Oral bioavailability in Sprague-Dawley rat plasma at 10 mg/kg administered as single dose by LC-MS/MS analysis; format: ADME, organism-based
[18] = Drug uptake in Sprague-Dawley rat brain at 30 mg/kg, ip after 30 mins; format: ADME, organism-based; conditions: read-out: Drug uptake
[19] = Drug uptake in Sprague-Dawley rat brain at 10 mg/kg, ip after 30 mins post dose administered as single dose by LC-MS/MS analysis; format: ADME, organism-based; conditions: read-out: Drug uptake
How it was run: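 Rats dosed ip at 10 or 30 mg/kg. Plasma Cmax, Tmax, half-life and AUC0–inf were determined. Brain concentration was measured 30 min postdose, and brain/plasma ratio was taken at 30 min. Values are the mean (±SEM) of 3 rats.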

[20] = Cmax in C57BL/6 mouse at 2 mg/kg, iv administered as single dose by LC-MS/MS analysis; format: ADME, organism-based; set-up: dose 2 mg/kg, route intravenous; conditions: in vivo
[21] = target: T1, Metabotropic glutamate receptor 4; assay: Positive allosteric modulation of recombinant human mGlu4 receptor expressed in HEK293 cells co-expressing Gi/Gq assessed as increase in glutamate-induced calcium flux preincubated for 10 mins followed by glutamate addition measured for 3 mins by Fluo4-AM dye based fluorescence assay; format: functional, cell-based; conditions: read-out: EC50
[22] = Ratio of drug uptake in Sprague-Dawley rat brain at 10 mg/kg, po to EC50 for rat mGlu4 receptor expressed in HEK293 cells
How it was run: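 Rats received a single ip or oral dose. Brain concentration was measured 30 min postdose, mean of 3 rats, and divided by the EC50 measured in cell lines overexpressing rat mGluR4.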

[23] = Plasma concentration in Sprague-Dawley rat at 30 mg/kg, ip after 30 mins; format: ADME, organism-based; how it was run: as §3

O/N=c1\cc(-c2cc3cccn3cn2)oc2ccc(OCCN3CCOCC3)cc12 [listing 1 of 2 here]
Activity [1]: inactive
Activity [2]: Active
Activity [3]: inactive
fold change (FC) [4]: 10
Activity [5]: Active
Activity [6]: inactive
Activity [7]: Dose-dependent effect
inhibition [8]: inactive

O/N=c1\cc(-c2cc3cccn3cn2)oc2ccc(OCCN3CCOCC3)cc12 [listing 2 of 2 here]
Drug uptake(free) [9]: 2 ng/g
clearance [10]: 113 mL/min/kg
Vd [11]: 6 L/kg
concentration at 1 h [12]: 3560 ng/mL
Activity [13]: Not Active
half-life [14]: 4.5 h
fEC50 [15]: 5 nM
concentration at 0.5 h [16]: 390 ng/g
bioavailability [17]: 54%
concentration at 0.5 h [18]: 22800 ng/g
concentration at 0.5 h [19]: 5650 ng/g
Cmax [20]: 753 ng/mL
pEC50 [21]: 7.34
Ratio [22]: 0.3
concentration at 0.5 h [23]: 7400 ng/mL
